Results: ChEMBL document CHEMBL3792365, “Dioxol and dihydrodioxin analogs of 2- and 3-phenylacetonitriles as potent anti-cancer agents with nanomolar activity against a variety of human cancer cells” (2016)

Assays:
Assay type in all cases: functional
[1] = Growth inhibition of human PC3 cells after 48 hrs by sulforhodamine B assay; conditions: PC-3, 48 h
How it was run: (§1)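 Five-dose concentration series run across a panel of 60 human tumour cell lines. GI50 is taken as the drug concentration giving a 50% reduction in net protein increase relative to untreated control cells.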

[2] = tested on: MCF7; experiment: Growth inhibition of human MCF7 cells at 10 uM after 48 hrs by sulforhodamine B assay; conditions: MCF7, 48 h, values are per cent of control
[3] = Growth inhibition of human OVCAR3 cells at 10 uM after 48 hrs by sulforhodamine B assay; conditions: OVCAR-3, 48 h, values are per cent of control
[4] = tested on: ACHN; experiment: Growth inhibition of human ACHN cells after 48 hrs by sulforhodamine B assay
How it was run: (§2)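 Five-dose testing against a 60-line human tumor cell panel. GI50 is the drug concentration giving a 50% reduction in net protein increase relative to untreated control cells.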

[5] = Growth inhibition of human SNB75 cells at 10 uM after 48 hrs by sulforhodamine B assay; conditions: SNB-75, 48 h, values are per cent of control
[6] = tested on: M14; experiment: Growth inhibition of human M14 cells after 48 hrs by sulforhodamine B assay; conditions: M14, 48 h; how it was run: as §2
[7] = Growth inhibition of human COLO205 cells after 48 hrs by sulforhodamine B assay; conditions: COLO 205, 48 h; how it was run: as §2
[8] = Growth inhibition of human HOP92 cells at 10 uM after 48 hrs by sulforhodamine B assay; conditions: HOP-92, 48 h, values are per cent of control
[9] = tested on: MDA-MB-231; experiment: Growth inhibition of human MDA-MB-231 cells at 10 uM after 48 hrs by sulforhodamine B assay; conditions: MDA-MB-231, 48 h, values are per cent of control
[10] = Growth inhibition of human HCT116 cells after 48 hrs by sulforhodamine B assay; conditions: HCT-116, 48 h; how it was run: as §2
[11] = tested on: CCRF-CEM; experiment: Growth inhibition of human CCRF-CEM cells at 10 uM after 48 hrs by sulforhodamine B assay; conditions: values are per cent of control
[12] = tested on: Malme-3M; experiment: Growth inhibition of human MALME-3M cells at 10 uM after 48 hrs by sulforhodamine B assay; conditions: values are per cent of control
[13] = Growth inhibition of human HOP92 cells after 48 hrs by sulforhodamine B assay; conditions: HOP-92, 48 h; how it was run: as §2
[14] = Growth inhibition of human RPMI8226 cells at 10 uM after 48 hrs by sulforhodamine B assay; conditions: RPMI-8226, 48 h, values are per cent of control
[15] = tested on: A549; experiment: Growth inhibition of human A549/ATCC cells after 48 hrs by sulforhodamine B assay; conditions: A549, 48 h; how it was run: as §2
[16] = Growth inhibition of human SW620 cells after 48 hrs by sulforhodamine B assay; conditions: SW-620, 48 h; how it was run: as §1
[17] = Growth inhibition of human HL-60(TB) cells at 10 uM after 48 hrs by sulforhodamine B assay; conditions: HL-60, 48 h, values are per cent of control
[18] = Growth inhibition of human Hs 578T cells after 48 hrs by sulforhodamine B assay; how it was run: as §2
[19] = tested on: SK-MEL-5; experiment: Growth inhibition of human SK-MEL-5 cells after 48 hrs by sulforhodamine B assay; conditions: SK-MEL-5, 48 h; how it was run: as §1
[20] = Growth inhibition of human OVCAR5 cells at 10 uM after 48 hrs by sulforhodamine B assay; conditions: OVCAR-5, 48 h, values are per cent of control
[21] = tested on: A498; experiment: Growth inhibition of human A498 cells at 10 uM after 48 hrs by sulforhodamine B assay; conditions: A498, 48 h, values are per cent of control
[22] = Growth inhibition of human UACC257 cells at 10 uM after 48 hrs by sulforhodamine B assay; conditions: UACC-257, 48 h, values are per cent of control
[23] = Growth inhibition of human SKOV3 cells after 48 hrs by sulforhodamine B assay; conditions: SK-OV-3, 48 h; how it was run: as §1
[24] = Growth inhibition of human HCC2998 cells after 48 hrs by sulforhodamine B assay; conditions: HCC 2998, 48 h; how it was run: as §2
[25] = tested on: MDA-MB-435; experiment: Growth inhibition of human MDA-MB-435 cells after 48 hrs by sulforhodamine B assay; conditions: MDA-MB-435, 48 h; how it was run: as §2
[26] = Growth inhibition of human UO31 cells at 10 uM after 48 hrs by sulforhodamine B assay; conditions: UO-31, 48 h, values are per cent of control
[27] = tested on: SR; experiment: Growth inhibition of human SR cells after 48 hrs by sulforhodamine B assay; how it was run: as §1
[28] = tested on: MDA-MB-468; experiment: Growth inhibition of human MDA-MB-468 cells after 48 hrs by sulforhodamine B assay; conditions: MDA-MB-468, 48 h; how it was run: as §2
[29] = Growth inhibition of human UACC62 cells after 48 hrs by sulforhodamine B assay; conditions: UACC-62, 48 h
How it was run: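 Five-dose testing across the 60-line human tumour cell panel. GI50 is the drug concentration that gives a 50% reduction in net protein increase relative to control cells.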

[30] = Growth inhibition of human RPMI8226 cells after 48 hrs by sulforhodamine B assay; conditions: RPMI-8226, 48 h; how it was run: as §1
[31] = Growth inhibition of human MOLT4 cells at 10 uM after 48 hrs by sulforhodamine B assay; conditions: MOLT-4, 48 h, values are per cent of control
[32] = Growth inhibition of human HOP62 cells after 48 hrs by sulforhodamine B assay; conditions: HOP-62, 48 h; how it was run: as §2
[33] = tested on: MDA-MB-231; experiment: Growth inhibition of human MDA-MB-231 cells after 48 hrs by sulforhodamine B assay; conditions: MDA-MB-231, 48 h; how it was run: as §2
[34] = Growth inhibition of human MOLT4 cells after 48 hrs by sulforhodamine B assay; conditions: MOLT-4, 48 h; how it was run: as §1
[35] = tested on: KM12; experiment: Growth inhibition of human KM12 cells at 10 uM after 48 hrs by sulforhodamine B assay; conditions: KM12, 48 h, values are per cent of control
[36] = tested on: CCRF-CEM; experiment: Growth inhibition of human CCRF-CEM cells after 48 hrs by sulforhodamine B assay; how it was run: as §2
[37] = Growth inhibition of human PC3 cells at 10 uM after 48 hrs by sulforhodamine B assay; conditions: PC-3, 48 h, values are per cent of control
[38] = tested on: U-251; experiment: Growth inhibition of human U251 cells after 48 hrs by sulforhodamine B assay; conditions: U-251, 48 h; how it was run: as §1
[39] = Growth inhibition of human SKOV3 cells at 10 uM after 48 hrs by sulforhodamine B assay; conditions: SK-OV-3, 48 h, values are per cent of control
[40] = tested on: NCI-H23; experiment: Growth inhibition of human NCI-H23 cells after 48 hrs by sulforhodamine B assay; conditions: NCI-H23, 48 h; how it was run: as §1
[41] = tested on: K562; experiment: Growth inhibition of human K562 cells at 10 uM after 48 hrs by sulforhodamine B assay; conditions: K562, 48 h, values are per cent of control
[42] = Growth inhibition of human HCT15 cells after 48 hrs by sulforhodamine B assay; conditions: HCT-15, 48 h; how it was run: as §2
[43] = Growth inhibition of human SNB19 cells after 48 hrs by sulforhodamine B assay; conditions: SNB-19, 48 h; how it was run: as §1
[44] = tested on: HT-29; experiment: Growth inhibition of human HT-29 cells at 10 uM after 48 hrs by sulforhodamine B assay; conditions: HT-29, 48 h, values are per cent of control

With `COc1ccc(/C=C(\C#N)c2ccc3c(c2)OCO3)cc1` as the molecule, how does the GI50 [1] read?
The GI50 was 320 nM.

What about the growth, % of control at 10 µM [2] of the same molecule?
The growth, % of control at 10 µM was 20.7%.

What about the growth, % of control at 10 µM [3] of the same molecule?
Its growth, % of control at 10 µM is 4.9%.

And the GI50 [4]?
The GI50 was 520 nM.

What about the growth, % of control at 10 µM [5] of the same molecule?
Its growth, % of control at 10 µM is 2.2%.

What about the GI50 [6] of the same molecule?
The GI50 was 120 nM.

And the GI50 [7]?
Its GI50 is 140 nM.

And the growth, % of control at 10 µM [8]?
The growth, % of control at 10 µM was 40.4%.

What about the growth, % of control at 10 µM [9] of the same molecule?
Its growth, % of control at 10 µM is 49.6%.

And the GI50 [10]?
Its GI50 is 220 nM.

What about the growth, % of control at 10 µM [11] of the same molecule?
Its growth, % of control at 10 µM is 21.6%.

What about the growth, % of control at 10 µM [12] of the same molecule?
The growth, % of control at 10 µM was 24.3%.

And the GI50 [13]?
The GI50 was 4220 nM.

And the growth, % of control at 10 µM [14]?
The growth, % of control at 10 µM was 18.9%.

What about the GI50 [15] of the same molecule?
The GI50 was 270 nM.

And the GI50 [16]?
Its GI50 is 120 nM.

And the growth, % of control at 10 µM [17]?
The growth, % of control at 10 µM was 0.1%.

What about the GI50 [18] of the same molecule?
Its GI50 is 460 nM.

What about the GI50 [19] of the same molecule?
Its GI50 is 210 nM.

And the growth, % of control at 10 µM [20]?
The growth, % of control at 10 µM was 49.6%.

What about the growth, % of control at 10 µM [21] of the same molecule?
Its growth, % of control at 10 µM is -6.2%.

What about the growth, % of control at 10 µM [22] of the same molecule?
Its growth, % of control at 10 µM is 23%.

What about the GI50 [23] of the same molecule?
The GI50 was 400 nM.

What about the GI50 [24] of the same molecule?
The GI50 was 5260 nM.

And the GI50 [25]?
The GI50 was 30 nM.

And the growth, % of control at 10 µM [26]?
The growth, % of control at 10 µM was 28%.

What about the GI50 [27] of the same molecule?
Its GI50 is 50 nM.

And the GI50 [28]?
The GI50 was 280 nM.

And the GI50 [29]?
The GI50 was 590 nM.

And the GI50 [30]?
The GI50 was 490 nM.

And the growth, % of control at 10 µM [31]?
The growth, % of control at 10 µM was 19.5%.

What about the GI50 [32] of the same molecule?
Its GI50 is 300 nM.

And the GI50 [33]?
The GI50 was 2110 nM.

What about the GI50 [34] of the same molecule?
The GI50 was 450 nM.

What about the growth, % of control at 10 µM [35] of the same molecule?
Its growth, % of control at 10 µM is 30%.

What about the GI50 [36] of the same molecule?
The GI50 was 250 nM.

And the growth, % of control at 10 µM [37]?
The growth, % of control at 10 µM was 21.2%.

What about the GI50 [38] of the same molecule?
Its GI50 is 430 nM.

What about the growth, % of control at 10 µM [39] of the same molecule?
Its growth, % of control at 10 µM is 28.8%.

What about the GI50 [40] of the same molecule?
The GI50 was 860 nM.

What about the growth, % of control at 10 µM [41] of the same molecule?
The growth, % of control at 10 µM was 15.8%.

And the GI50 [42]?
The GI50 was 70 nM.

What about the GI50 [43] of the same molecule?
Its GI50 is 750 nM.

And the growth, % of control at 10 µM [44]?
Its growth, % of control at 10 µM is 6%.
